Assay outcomes as filed in PubChem BioAssay.
Rows were chosen to be rich in hits. Some 1.4% of all compounds tested hit in one or more screens of this group.
HIF act: HIF pathway transcriptional activation; U2OS HRE-luciferase reporter, luminescence; normalized: DMSO 0%, desferrioxamine 100%; AID 1910; activation, % at 7.5 µM (by protocol); 300,000 compounds, 0.32% hits;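 active = mean activation of at least 10% of the iron chelator positive control signal, with at least half of replicates also reaching 10%; inconclusive = mean and replicate majority disagree about reaching 10%; inactive = mean and most replicates under 10%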
GASC-1 inh: human JMJD2C demethylase inhibition. inhibition, % at 2.35 µM. 330,000 compounds, 0.069% hits. Q9H3R0. AID 2099. GST-JMJD2C(1-420) H3K9me3 demethylation, DELFIA europium;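 active = more than half of a compound's replicate wells show inhibition beyond 50%, single wells judged on their own value; inconclusive = some, but no more than half, of replicates pass 50% inhibition; inactive = no replicate passes 50% inhibition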;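 also: signal counts dimethyl H3K9 product captured on neutravidin plate; 0% = median of DMSO wells and 100% = 0.3 times that DMSO median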
Target sequence (Q9H3R0 1-420 limits assumed): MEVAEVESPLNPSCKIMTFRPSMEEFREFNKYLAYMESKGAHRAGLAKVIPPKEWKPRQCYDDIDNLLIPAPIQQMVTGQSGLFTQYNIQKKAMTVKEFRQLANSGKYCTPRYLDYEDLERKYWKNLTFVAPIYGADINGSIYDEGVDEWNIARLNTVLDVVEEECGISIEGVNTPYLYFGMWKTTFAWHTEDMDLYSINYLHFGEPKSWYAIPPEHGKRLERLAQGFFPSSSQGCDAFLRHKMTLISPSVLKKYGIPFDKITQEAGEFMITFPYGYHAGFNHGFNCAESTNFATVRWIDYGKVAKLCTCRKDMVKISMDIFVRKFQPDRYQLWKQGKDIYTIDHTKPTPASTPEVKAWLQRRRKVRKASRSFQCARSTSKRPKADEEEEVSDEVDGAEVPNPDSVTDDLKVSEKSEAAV
Mot1-301 SUMO: blocks SUMOylation pathway, rescuing yeast Mot1-301 growth; S. cerevisiae Mot1-301 growth rescue, ATP luminescence, 38.5C; percent above DMSO median, 100 means doubled; growth rescue, % at 18.8 µM; 320,000 compounds, 1% hits;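 active = every valid replicate shows activation above 250% relative to neutral control wells; inactive = the rest, any valid replicate at or below 250%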;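 also: OY570 slx delta 5 strain wells were the positive control but not used for scaling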
T cell modulator: T cell immune modulators affecting CD8 T cell-vesicle binding; 330,000 compounds, 0.068% hits; response (vesicle binding), % at 7 µM; 2C CD8+ T cell-vesicle binding, flow cytometry; hits give low values;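 active = response, share of CD8 T cells binding vesicles, and their 90th percentile fluorescence all below set limits, cut at about 80% in these data, passing the limit was not always enough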;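 also: values below 100% mean blocked vesicle binding to the CD8+ T cells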
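Assay system – 2C mouse CD8+ T cells · Also added – QL9-loaded Drosophila micro-vesicles · Timing – Cell–vesicle co-incubation 1.5 h at 37 °C, staining 20 min on ice · Signal – flow cytometry of vesicle-bound cells · Measure – percent CD8+ FL2 mean versus row control · Controls – Peptide-free naked vesicles (low) and QL9 vesicles with 0.7% DMSO vehicle (high)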
An asterisk follows results filed as active; i = inactive; ? = inconclusive; / = no result given; + = active, no number.

SMILES	HIF act	GASC-1 inh	Mot1-301 SUMO	T cell modulator
CC(NC(=O)c1ccccc1)c1nnc(SCc2nc3ccccc3c(=O)[nH]2)n1C (centres undefined)	-0.4	-0.5	-17.7	154.0
CN(Cc1cccs1)C(=O)CSc1nc(N)cc(N)n1	39.5*	4.6	-19.3	825.9
COC(=O)[C@@H](c1ccccc1)N(C)S(=O)(=O)c1cccc(S(=O)(=O)N(C)[C@@H](C(=O)OC)c2ccccc2)c1	-0.4	-6.3	-7.8	i
Nc1cc(N2CCCC2)c(Cl)cc1[N+](=O)[O-]	-0.2	-3.2	307.5*	414.3
O=C(NCc1ccco1)c1cc(-c2cccs2)on1	20.6*	3.3	4.8	317.2
Cc1cc(C)c2sc(NNC(=O)c3ccc(S(=O)(=O)N4CCc5ccccc5C4)cc3)nc2c1	158.5*	-25.3	313.4	365.6
CN(C)CCN1C(=O)C(=O)/C(=C(/O)c2ccc(S(=O)(=O)N3CCOCC3)cc2)C1c1ccc(Br)cc1 (centres undefined)	-0.2	-3.7	354.5	225.2
O=C(Nc1ccccc1C(=O)NCCCN1CCOCC1)c1cccc([N+](=O)[O-])c1	-0.2	-5.8	1.3	63.1
COc1cccc(/C=N\NC(=O)Cn2nnc3ccccc32)c1O	15.9*	1.2	5.4	197.1
CC1(C)CC(=O)C=C(c2cccc(Br)c2)C1	/	0.9	-4.4	495.1
CN(CC(=O)Nc1ccccc1C(F)(F)F)C(=O)Cc1ccc(S(=O)(=O)N2CCOCC2)s1	0.5	1.9	-5.8	355.9
COc1ccc(C(=O)CSc2nncn2C)cc1	21.6*	-2.5	7.9	166.9
CCS(=O)(=O)N1CCC(C(=O)NCc2cccnc2)CC1	-0.3	-14.9	23.9	238.5
COc1ccc(C(=O)NNC(=O)CSc2nnnn2C)cc1	0.1	-21.8	12.3	61.7*
COC(=O)/C=C/C(=O)N1CCN(c2ccccc2C)CC1	0.1	3.8	439.0*	149.9
O=C1C=C(c2cccc(Br)c2)C[C@@H](c2ccc3c(c2)OCO3)C1	/	6.6	-10.2	571.5
COc1ccc(NC(=O)CSc2nnc(Cn3nnc4ccccc43)n2C)cc1	/	1.0	82.8	230.0
c1ccc(Cn2nnnc2C(c2ccccc2)N2CCN(c3nc4ccccc4s3)CC2)cc1 (centres undefined)	0.0	-11.3	14.8	208.7
CCN(CC)c1ccc2c(Cl)cc(=O)oc2c1	1.4	-23.5	5.2	52.4*
CCn1cc(C(=O)NCC(OC)OC)c(=O)c2cc(S(=O)(=O)N3CCC(C)CC3)ccc21	29.7*	-0.4	6.8	295.2
Cc1cc(SCC(=O)c2cccc([N+](=O)[O-])c2)nc(=O)[nH]1	4.4	-22.9	-9.0	587.1
CC(=O)Nc1c([N+](=O)[O-])cc(C)c(Cl)c1[N+](=O)[O-]	12.8*	-2.9	-8.5	306.1
Cc1ccc(-c2nnc(N(C)C(=O)C3CCCO3)s2)cn1 (centres undefined)	1.6	12.1	/	173.4
Cc1cc(C)nc(N/N=C/C2=C(O)CC(c3ccccc3)CC2=O)n1 (centres undefined)	22.4*	-3.3	2.6	180.6
COc1cccc(C(=O)Nc2cccc(-c3nnc(-c4ccco4)o3)c2)c1	0.0	-3.7	9.3	299.0
SMILES	HIF act	GASC-1 inh	Mot1-301 SUMO	T cell modulator
COC(=O)Cc1ccc(NC(=S)NC(C)(C)C)cc1	25.2*	5.2	-20.9	263.8
Cc1ccc(-n2nc3c(c2NC(=O)c2ccco2)CS(=O)C3)cc1 (centres undefined)	0.0	3.5	4.6	333.5
Cc1c(C(=O)NCCN2C(=O)S/C(=C\c3cccnc3)C2=O)cccc1[N+](=O)[O-]	0.6	4.1	-3.7	18.7*
CS(=O)(=O)N1CCC(Oc2cccc(C(=O)NCCCC3CCCC3)c2)CC1	0.6	8.9	-11.4	175.8
Cc1onc(-c2ccccc2)c1C(=O)Nc1nnc(CC(C)C)s1	-0.1	-0.9	1.3	229.0
Cc1sc2ncnc(Sc3nnnn3-c3ccccc3)c2c1C	0.2	-24.8	-14.2	416.4
COc1cccc(OCC(=O)Nc2ccccc2C(=O)Nc2ccc(C(=O)O)cc2)c1	-0.6	-16.8	4.5	337.8
CC(CN1CCCC1)OC(=O)COc1ccccc1 (centres undefined)	-0.2	50.1*	-6.8	650.0
COc1cccc(NC(=O)Nc2ccc3nc(C)c(C)nc3c2)c1	-3.7	-0.1	3.3	72.8*
Cc1ccc(C2CC(=O)C=C(NCc3ccccc3)C2)cc1 (centres undefined)	2.9	-2.1	35.0	373.6
O=C(NCC1CCCO1)c1cc(-c2ccccc2)on1 (centres undefined)	15.4*	7.1	67.5	135.4
CCOC(=O)N1CCN(S(=O)(=O)c2ccc(OC)c(Cl)c2)CC1	0.0	-1.4	-3.1	152.6
O=C(CS(=O)(=O)c1ccccc1)N(CCCN1CCOCC1)c1nc2c(F)cccc2s1	0.4	-1.7	348.7*	221.2
CC(OC(=O)c1cc(=O)[nH]c2ccccc12)C(=O)Nc1ccccc1F (centres undefined)	-0.5	-4.0	6.0	336.1
Cc1ccc(C)c(OCC(=O)NNC(=O)CSC(=S)N2CCCC2)c1	-0.3	59.3	331.6*	203.5
CC(C)NC(=S)N/N=C/C1=CCC2CC1C2(C)C (centres undefined)	1.3	10.4	83.5	166.5
C/C(=N\NC(=O)c1ccc(Br)o1)c1cc2c(cc1NC(=O)CCC(=O)O)OCO2	/	2.6	-3.5	0.0*
COc1ccc(-c2noc(CSc3nc(N)cc(=O)[nH]3)n2)cc1	0.2	-31.9	226.2	48.3
CC(C)Cn1c(/C=N/Nc2nc3ccccc3[nH]2)nc2ccccc21	23.4*	-6.0	/	/
Cc1nc(NC(=O)CCN2C(=O)C3CC=CCC3C2=O)sc1C (centres undefined)	0.1	-3.4	1.1	258.0
O=C(CCn1c(=O)[nH]c2ccsc2c1=O)NCc1ccc(F)cc1	-0.2	-7.2	450.9*	97.8
CC(C)[C@H](NC(=O)N1c2ccccc2NC(=O)[C@@H]1C(C)C)C(=O)N[C@@H](C(=O)O)c1ccccc1	-0.1	5.1	910.4*	385.9
COc1ccccc1-c1cc(C(F)(F)F)nc(S(=O)(=O)CCCC(=O)N2CCCCC2C)n1 (centres undefined)	11.0*	-15.1	14.4	733.5
O=Cc1cccn1-c1c(C(=O)O)cnn1-c1ccccc1	0.0	-2.7	17.5	264.3
CC(C)c1cc2c(c(O)c1O)[C@@]13CCCC(C)(C)C1CC2OC3=O (some centres undefined)	0.2	127.1	-4.0	410.6
SMILES	HIF act	GASC-1 inh	Mot1-301 SUMO	T cell modulator
CC(=O)NC(c1ccc2ccccc2c1)c1ccc2cccnc2c1O (centres undefined)	89.9*	5.3	-6.2	348.3
O=C(COC(=O)c1cc(S(=O)(=O)N2CCOCC2)ccc1O)Nc1cc(S(=O)(=O)N2CCCC2)ccc1Cl	-0.3	2.6	352.3*	351.7
CCOc1ccc(C(=O)NCC2CCCN2S(=O)(=O)c2cccs2)cc1 (centres undefined)	-0.6	-25.4	1.3	231.4
CC(C)(C)c1ccc(C(=O)N2CCNCC2)cc1	-0.2	-11.0	-6.6	859.8
CC(C)(C)OC(=O)C[C@@H]1C/C=C\C[C@@H](CC(=O)N(CCO)Cc2ccccc2)C(=O)N2CCC[C@@H]2COC1=O	/	5.9	-1.7	326.5
C(=N\NC1=NCCN1)/c1ccncc1	-0.3	-23.3	-2.7	123.5
COCCCNCCOc1ccc(C(C)(C)c2ccccc2)cc1	-0.1	-6.5	824.2*	97.5
COC(=O)/C(=C(/F)SCC(C)=O)C(F)(F)F	91.0*	5.5	-0.9	373.4
